Measured values published in ChEMBL document CHEMBL2380295, “Structure-activity studies on the side chain of a simplified analog of aplysiatoxin (aplog-1) with anti-proliferative activity” (Bioorg Med Chem, 2013).

Key:
[1] = Cytotoxicity against human Raji cells assessed as cell viability at 10^-6 M; type: cell-based; settings: read-out: Activity
Mus musculus = organism: Mus musculus; experiment: Toxicity in ICR mouse assessed as development of tumors at 8.5 nmol treated twice a week from week 1 to week 20; type: organism-based; settings: in vivo
Method in brief: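 Mouse skin two-stage carcinogenesis: initiation by a single application of 390 nmol DMBA. From one week later, 8.5 nmol test compound was applied twice weekly from week 1 to week 20. The control group received DMBA then 1.7 nmol TPA twice weekly. Tumor development was monitored over time.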

[2] = Cytotoxicity against human Raji cells assessed as cell viability at 10^-7 M; type: cell-based; settings: read-out: Activity
Human gammaherpesvirus 4 [3] = experiment: Induction of EBV-early antigen expressed in human Raji cells at 10^-6 M after 48 hrs by immunofluorescence assay relative to control; type: organism-based; settings: human gammaherpesvirus 4, raji, 1 µM
Method in brief: (§1)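 Raji B-lymphoblastoid cells (5 × 10^5/mL) in RPMI 1640 with 10% FBS, with 4 mM sodium n-butyrate as synergist and test compound at 10^-7 or 10^-6 M (final DMSO 0.4%). Incubated 48 h at 37 °C under 5% CO2. Smears were stained by indirect immunofluorescence using NPC patient serum and FITC anti-human IgG. At least 500 cells counted; % EA-positive recorded; n = 3, SEM.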

Human gammaherpesvirus 4 [4] = experiment: Induction of EBV-early antigen expressed in human Raji cells at 10^-7 M after 48 hrs by immunofluorescence assay relative to control; type: organism-based; settings: human gammaherpesvirus 4, raji, 0.1 µM; method in brief: as §1
PC-3 = experiment: Growth inhibition of human PC3 cells after 48 hrs by sulforhodamine B assay; type: functional; settings: PC-3, 48 h
Method in brief: (§2)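 Yamori 39-line human cancer panel, NCI method with modifications. Cells plated in RPMI 1640 plus 5% FBS, attached overnight, then exposed 48 h to compound at 10^-8, 10^-7, 10^-6, 10^-5 and 10^-4 M. Sulforhodamine B staining read at 525 nm; % growth = 100[(T−T0)/(C−T0)] from duplicate-point averages, with T0 the time-zero absorbance. GI50 is the concentration giving 50.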

DU-145 = experiment: Growth inhibition of human DU145 cells after 48 hrs by sulforhodamine B assay; type: functional; settings: DU-145, 48 h; method in brief: as §2
MKN-74 = experiment: Growth inhibition of human MKN74 cells after 48 hrs by sulforhodamine B assay; type: functional; settings: MKN-74, 48 h; method in brief: as §2
MKN-28 = experiment: Growth inhibition of human MKN28 cells after 48 hrs by sulforhodamine B assay; type: functional; settings: MKN-28, 48 h; method in brief: as §2
MKN-45 = experiment: Growth inhibition of human MKN45 cells after 48 hrs by sulforhodamine B assay; type: functional; settings: MKN-45, 48 h; method in brief: as §2
MKN-7 = experiment: Growth inhibition of human MKN7 cells after 48 hrs by sulforhodamine B assay; type: functional; settings: MKN-7, 48 h; method in brief: as §2
St-4 = experiment: Growth inhibition of human St-4 cells after 48 hrs by sulforhodamine B assay; type: functional; settings: St-4, 48 h; method in brief: as §2
[5] = Growth inhibition of human MKN1 cells after 48 hrs by sulforhodamine B assay; type: functional; settings: MKN-1, 48 h; method in brief: as §2
[6] = Growth inhibition of human RXF631L cells after 48 hrs by sulforhodamine B assay; type: functional; settings: RXF 631, 48 h; method in brief: as §2
ACHN = experiment: Growth inhibition of human ACHN cells after 48 hrs by sulforhodamine B assay; type: functional; method in brief: as §2
OVCAR-8 = experiment: Growth inhibition of human OVCAR8 cells after 48 hrs by sulforhodamine B assay; type: functional; settings: OVCAR-8, 48 h; method in brief: as §2
SK-OV-3 = experiment: Growth inhibition of human SKOV3 cells after 48 hrs by sulforhodamine B assay; type: functional; settings: SK-OV-3, 48 h; method in brief: as §2
OVCAR-5 = experiment: Growth inhibition of human OVCAR5 cells after 48 hrs by sulforhodamine B assay; type: functional; settings: OVCAR-5, 48 h; method in brief: as §2
OVCAR-3 = experiment: Growth inhibition of human OVCAR3 cells after 48 hrs by sulforhodamine B assay; type: functional; settings: OVCAR-3, 48 h; method in brief: as §2
OVCAR-4 = experiment: Growth inhibition of human OVCAR4 cells after 48 hrs by sulforhodamine B assay; type: functional; settings: OVCAR-4, 48 h; method in brief: as §2
DMS-114 = experiment: Growth inhibition of human DMS114 cells after 48 hrs by sulforhodamine B assay; type: functional; settings: DMS-114, 48 h; method in brief: as §2
LOX IMVI = experiment: Growth inhibition of human LOXIMVI cells after 48 hrs by sulforhodamine B assay; type: functional; method in brief: as §2
A549 = experiment: Growth inhibition of human A549 cells after 48 hrs by sulforhodamine B assay; type: functional; settings: A549, 48 h; method in brief: as §2
DMS-273 = experiment: Growth inhibition of human DMS273 cells after 48 hrs by sulforhodamine B assay; type: functional; settings: DMS-273, 48 h; method in brief: as §2
NCI-H460 = experiment: Growth inhibition of human NCI-H460 cells after 48 hrs by sulforhodamine B assay; type: functional; settings: NCI-H460, 48 h; method in brief: as §2
NCI-H226 = experiment: Growth inhibition of human NCI-H226 cells after 48 hrs by sulforhodamine B assay; type: functional; settings: NCI-H226, 48 h; method in brief: as §2
NCI-H522 = experiment: Growth inhibition of human NCI-H522 cells after 48 hrs by sulforhodamine B assay; type: functional; settings: NCI-H522, 48 h; method in brief: as §2
HCT-116 = experiment: Growth inhibition of human HCT116 cells after 48 hrs by sulforhodamine B assay; type: functional; settings: HCT-116, 48 h; method in brief: as §2
NCI-H23 = experiment: Growth inhibition of human NCI-H23 cells after 48 hrs by sulforhodamine B assay; type: functional; settings: NCI-H23, 48 h; method in brief: as §2
HCT-15 = experiment: Growth inhibition of human HCT15 cells after 48 hrs by sulforhodamine B assay; type: functional; settings: HCT-15, 48 h; method in brief: as §2
KM12 = experiment: Growth inhibition of human KM12 cells after 48 hrs by sulforhodamine B assay; type: functional; settings: KM12, 48 h; method in brief: as §2
HT-29 = experiment: Growth inhibition of human HT-29 cells after 48 hrs by sulforhodamine B assay; type: functional; settings: HT-29, 48 h; method in brief: as §2
SNB-78 = experiment: Growth inhibition of human SNB78 cells after 48 hrs by sulforhodamine B assay; type: functional; settings: SNB-78, 48 h; method in brief: as §2
[7] = Growth inhibition of human HCC2998 cells after 48 hrs by sulforhodamine B assay; type: functional; settings: HCC 2998, 48 h; method in brief: as §2
SF-539 = experiment: Growth inhibition of human SF539 cells after 48 hrs by sulforhodamine B assay; type: functional; settings: SF-539, 48 h; method in brief: as §2
SNB-75 = experiment: Growth inhibition of human SNB75 cells after 48 hrs by sulforhodamine B assay; type: functional; settings: SNB-75, 48 h; method in brief: as §2
SF-295 = experiment: Growth inhibition of human SF295 cells after 48 hrs by sulforhodamine B assay; type: functional; settings: SF-295, 48 h; method in brief: as §2
U-251 = experiment: Growth inhibition of human U251 cells after 48 hrs by sulforhodamine B assay; type: functional; settings: U-251, 48 h; method in brief: as §2
SF-268 = experiment: Growth inhibition of human SF268 cells after 48 hrs by sulforhodamine B assay; type: functional; settings: SF-268, 48 h; method in brief: as §2
MCF7 = experiment: Growth inhibition of human MCF7 cells after 48 hrs by sulforhodamine B assay; type: functional; settings: MCF7, 48 h; method in brief: as §2
MDA-MB-231 = experiment: Growth inhibition of human MDA-MB-231 cells after 48 hrs by sulforhodamine B assay; type: functional; settings: MDA-MB-231, 48 h; method in brief: as §2
[8] = Growth inhibition of human BSY1 cells after 48 hrs by sulforhodamine B assay; type: functional; settings: BSY-1, 48 h; method in brief: as §2
[9] = Growth inhibition of human HBC5 cells after 48 hrs by sulforhodamine B assay; type: functional; settings: HBC5, 48 h; method in brief: as §2
[10] = Growth inhibition of human HBC4 cells after 48 hrs by sulforhodamine B assay; type: functional; settings: HBC4, 48 h; method in brief: as §2
[11] = Octanol-water partition coefficient, log P of the compound by HPLC analysis; type: physicochemical
Method in brief: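 log P was estimated from HPLC retention, with column dead time measured using unretained formamide.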

[12] = target: T1, Protein kinase C delta type (Homo sapiens, UniProt Q05655); experiment: Inhibition of [3H]PDBu binding to PKCdelta-C1A domain peptide (unknown origin)
T1 sequence (Q05655 whole entry, the tested form may be a part): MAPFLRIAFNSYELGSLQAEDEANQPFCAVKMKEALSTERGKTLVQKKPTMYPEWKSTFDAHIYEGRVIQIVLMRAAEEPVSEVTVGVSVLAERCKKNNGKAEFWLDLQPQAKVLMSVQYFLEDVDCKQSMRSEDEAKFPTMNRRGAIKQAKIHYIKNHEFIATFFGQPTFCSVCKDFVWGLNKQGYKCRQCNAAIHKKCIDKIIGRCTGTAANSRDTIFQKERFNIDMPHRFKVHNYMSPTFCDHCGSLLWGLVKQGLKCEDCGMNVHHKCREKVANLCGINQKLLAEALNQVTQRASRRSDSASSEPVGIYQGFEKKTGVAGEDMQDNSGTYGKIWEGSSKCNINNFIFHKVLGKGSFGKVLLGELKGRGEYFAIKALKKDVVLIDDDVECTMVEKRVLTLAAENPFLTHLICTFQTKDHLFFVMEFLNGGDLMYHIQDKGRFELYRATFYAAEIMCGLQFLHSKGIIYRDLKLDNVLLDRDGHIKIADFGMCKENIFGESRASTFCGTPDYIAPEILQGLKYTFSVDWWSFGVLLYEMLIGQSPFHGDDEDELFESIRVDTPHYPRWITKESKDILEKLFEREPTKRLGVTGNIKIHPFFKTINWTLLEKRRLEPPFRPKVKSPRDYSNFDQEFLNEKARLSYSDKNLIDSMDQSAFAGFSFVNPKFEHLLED
Method in brief: (§3)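 Competitive [3H]PDBu binding used 14 or 40 nM PKCδ C1 peptide and 20 nM [3H]PDBu (19.6 Ci/mmol), in 50 mM Tris-maleate (pH 7.4 at 4 °C) with 50 µg/mL phosphatidylserine, 3 mg/mL bovine γ-globulin and varied inhibitor concentrations. IC50 was taken as 50% inhibition of specific binding. Ki was derived by the Sharkey–Blumberg method.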

[13] = target: T1, Protein kinase C delta type; experiment: Inhibition of [3H]PDBu binding to PKCdelta-C1B domain peptide (unknown origin); method in brief: as §3

CC1(C)CC[C@@H]2CC(=O)O[C@@H](CO)CC(=O)O[C@@H]3C[C@@H](CCCCc4cc(O)ccc4Br)O[C@@]1(C3)O2
viability at 1 µM [1]: 40% | Activity (Mus musculus): Non-toxic | viability at 0.1 µM [2]: 50% | Activity (Human gammaherpesvirus 4 [3]): 1.9% | Activity (Human gammaherpesvirus 4 [4]): 1.8% | GI50 (PC-3): 2950 nM | GI50 (DU-145): 11.5 µM | GI50 (MKN-74): 13.8 µM | GI50 (MKN-28): 12 µM | GI50 (MKN-45): 1820 nM | GI50 (MKN-7): 6.92 µM | GI50 (St-4): 955 nM | GI50 [5]: 11.7 µM | GI50 [6]: 16.2 µM | GI50 (ACHN): 5.13 µM | GI50 (OVCAR-8): 16.2 µM | GI50 (SK-OV-3): 15.5 µM | GI50 (OVCAR-5): 7.76 µM | GI50 (OVCAR-3): 13.5 µM | GI50 (OVCAR-4): 14.5 µM | GI50 (DMS-114): 12.6 µM | GI50 (LOX IMVI): 794 nM | GI50 (A549): 5.01 µM | GI50 (DMS-273): 11.7 µM | GI50 (NCI-H460): 1660 nM | GI50 (NCI-H226): 11.7 µM | GI50 (NCI-H522): 13.5 µM | GI50 (HCT-116): 10.7 µM | GI50 (NCI-H23): 11.5 µM | GI50 (HCT-15): 15.5 µM | GI50 (KM12): 4.27 µM | GI50 (HT-29): 13.2 µM | GI50 (SNB-78): 15.5 µM | GI50 [7]: 794 nM | GI50 (SF-539): 11 µM | GI50 (SNB-75): 12.3 µM | GI50 (SF-295): 5.5 µM | GI50 (U-251): 12.6 µM | GI50 (SF-268): 12.6 µM | GI50 (MCF7): 18.2 µM | GI50 (MDA-MB-231): 468 nM | GI50 [8]: 2630 nM | GI50 [9]: 15.8 µM | GI50 [10]: 97.7 nM | logP [11]: 4 | Ki [12]: 66 nM | Ki [13]: 3.5 nM
